Results on 18 compounds are retold here after ChEMBL document CHEMBL1135574, “Carbocyclic dinucleoside polyphosphonates: interaction with HIV reverse transcriptase and antiviral activity” (J Med Chem, 2002).

Data set [1] deals with Human immunodeficiency virus type 1 reverse transcriptase (Human immunodeficiency virus 1, UniProt Q72547). The data set can be described thus: Inhibition of DNA synthesis by HIV reverse transcriptase.
In data set [2] the test system is MT4. The data set can be described thus: The concentration required to cause a 50% inhibition of cell proliferation was determined in MT-4 cell culture. The data set is classed as functional. To be noted: Homo sapiens, read-out: CD50 (the source's name). In a few lines:
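Uninfected MT-4 cells grown 3 days with compound at 0.001–100 μg/mL, triplicate per dose. Cell concentration and viability read by trypan blue exclusion; CD50 = concentration halving cell proliferation. Values averaged from two independent experiments.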

The test system of data set [3] is MT4. The data set can be described thus: The concentration required to cause a 50% inhibition of HIV reproduction was determined in MT-4 cell culture for free forms. Conditions: Homo sapiens, read-out: ID50 (the source's name). The data set is classed as functional. In a few lines:
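HIV-1 strain GKV-4046 in MT-4 cells (2×10^6/mL, viability >90%), MOI 0.2–0.5; cells in RPMI-1640 with 10% FBS, 37 °C, 5% CO2. Infected cells grown 3 days with free compound at 0.001–100 μg/mL, triplicate per dose. p24 antigen measured by immunoassay; ID50 = concentration halving HIV reproduction; two independent experiments averaged.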

Data set [4] relates to MT4. The data set can be described thus: The concentration required to cause a 50% inhibition of HIV reproduction was determined in MT-4 cell culture for liposome-entrapped forms. It is filed as functional. To be noted: Homo sapiens, read-out: ID50 (the source's name). The method, boiled down: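 HIV-1 GKV-4046 in MT-4 cells, MOI 0.2–0.5, 3-day culture, p24 immunoassay read-out. Compounds given in phosphatidylcholine liposomes: dry lipid film hydrated with compound in PBS pH 7.0 (1:124 drug/lipid, 1 mM compound), extruded down to 0.1 μm pores (mean 0.16 μm); 40–50% entrapment. ID50 from two independent experiments.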

Data set [5] can be described thus: Half life period in phosphate buffer (pH 7.5) was determined at 37 degrees Centigrade. The data set is classed as ADME. In a few lines:
(§1)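 Compounds held at 37 °C in human blood serum or in phosphate buffer, pH 7.5. For serum samples, precipitated proteins were spun off after thawing. Remaining material was analysed by RP-18 HPLC with a 0–25% linear gradient of 70% ethanol in 0.05 M triethylammonium bicarbonate (pH 7.5–8.0) over 25 min. Total loaded taken as 100%. Half-lives were averaged from at least three experiments.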

Data set [6] in a line: Half life period in human blood serum was determined at 37 degrees Centigrade. The data set is classed as ADME, Plasma. In a few lines:
as §1

Structures are written as SMILES.

In data set [1], `Nc1nc2c(ncn2C2C=CC(OCP(=O)(O)OP(=O)(O)C(Br)(Br)P(=O)(O)O)C2)c(=O)[nH]1` (stereo unspecified) gave an IC50 greater than 200 µM.

Turning to `Nc1ncnc2c1ncn2C1C=CC(OCP(=O)(O)OP(=O)(O)OP(=O)(O)OP(=O)(O)COC2C=CC(n3cnc4c(N)ncnc43)C2)C1` (stereo unspecified), in the data set with MT4 [2], the CC50 came to 131 µM. The figures for the IC50 (in data set [1]; with MT4 [3]; with MT4 [4]) were 2 µM, 2 µM and 1.2 µM, respectively.

As to `Nc1nc2c(ncn2C2C=CC(OCP(=O)(O)OP(=O)(O)OP(=O)(O)OP(=O)(O)COC3C=CC(n4cnc5c(=O)[nH]c(N)nc54)C3)C2)c(=O)[nH]1` (stereo unspecified), in the data set on MT4 [2], the CC50 was greater than 12 µM. Besides, the IC50 is 0.7 µM in data set [1], greater than 12 µM in the data set with MT4 [3] and 0.5 µM in the data set with MT4 [4]. In addition, the figures for the half-life in data set [5] and in data set [6] were 12 h and 3 h, respectively.

In data set [1], `Nc1ncnc2c1ncn2C1C=CC(OCP(=O)(O)OP(=O)(O)C(F)(F)P(=O)(O)OP(=O)(O)COC2C=CC(n3cnc4c(N)ncnc43)C2)C1` (stereo unspecified) returned an IC50 of 20 µM.

Turning to `Nc1nc2c(ncn2C2C=CC(OCP(=O)(O)OP(=O)(O)C(Br)(Br)P(=O)(O)OP(=O)(O)COC3C=CC(n4cnc5c(=O)[nH]c(N)nc54)C3)C2)c(=O)[nH]1` (stereo unspecified), in data set [1], the IC50 is greater than 250 µM.

For `Nc1nc2c(ncn2C2C=CC(OCP(=O)(O)OP(=O)(O)OP(=O)(O)COC3C=CC(n4cnc5c(=O)[nH]c(N)nc54)C3)C2)c(=O)[nH]1` (stereo unspecified), the CC50 in the data set with MT4 [2] was 56 µM. Also, the IC50 turned out to be 8 µM in data set [1] and 9 µM in the data set with MT4 [3].

With `Nc1nc(O)c2ncn(C3C=CC(OCP(=O)(O)O)C3)c2n1` (stereo unspecified), the CC50 in the data set with MT4 [2] was greater than 320 µM. In addition, the IC50 with MT4 [3] stood at 201 µM.

Consider `Nc1ncnc2c1ncn2C1C=CC(OCP(=O)(O)OP(=O)(O)C(Br)(Br)P(=O)(O)OP(=O)(O)COC2C=CC(n3cnc4c(N)ncnc43)C2)C1` (stereo unspecified), for which, in the data set on MT4 [2], the CC50 is greater than 110 µM. For the same compound, the IC50 in data set [1] is greater than 200 µM; in the data set with MT4 [3], 5.4 µM.

Turning to `Nc1nc2c(ncn2C2C=CC(OCP(=O)(O)OP(=O)(O)C(F)(F)P(=O)(O)O)C2)c(=O)[nH]1` (stereo unspecified), the CC50 with MT4 [2] came out at 144 µM. The IC50 in data set [1] is 25 µM; in the data set on MT4 [3] it was greater than 200 µM. Besides, the half-life in data set [5] was greater than 24 h; in data set [6], 7 h.

Consider `Nc1ncnc2c1ncn2C1C=CC(OCP(=O)(O)OP(=O)(O)OP(=O)(O)COC2C=CC(n3cnc4c(N)ncnc43)C2)C1` (stereo unspecified), for which the CC50 in the data set with MT4 [2] amounted to 146 µM. Besides, the IC50 in data set [1] turned out to be 10 µM; with MT4 [3], 6.6 µM.

Regarding `Nc1nc(O)c2ncn(C3C=CC(OCP(=O)(O)OP(=O)(O)C(F)(F)P(=O)(O)OP(=O)(O)COC4C=CC(n5cnc6c(O)nc(N)nc65)C4)C3)c2n1` (stereo unspecified), the CC50 with MT4 [2] stood at 84 µM. For the same compound, the IC50 in data set [1] was 15 µM; with MT4 [3], 60 µM. For the same compound, the values for the half-life in data set [5] and in data set [6] were 15 h and 3 h, respectively.

Turning to `Nc1ncnc2c1ncn2C1C=CC(OCP(=O)(O)OP(=O)(O)OP(=O)(O)O)C1` (stereo unspecified), the CC50 in the data set on MT4 [2] is 212 µM. Besides, the IC50 in data set [1] was 0.2 µM; in the data set on MT4 [3] it was greater than 10 µM.

`Nc1ncnc2c1ncn2C1C=CC(OCP(=O)(O)OP(=O)(O)C(F)(F)P(=O)(O)O)C1` (stereo unspecified) showed an IC50 in data set [1] of 25 µM.

On to `Nc1ncnc2c1ncn2C1C=CC(OCP(=O)(O)OP(=O)(O)C(Br)(Br)P(=O)(O)O)C1` (stereo unspecified), for which the CC50 in the data set with MT4 [2] was greater than 160 µM. Further, the IC50 in data set [1] was greater than 1000 µM; in the data set with MT4 [3] it was 80 µM.

`Nc1nc2c(ncn2C2C=CC(OCP(=O)(O)OP(=O)(O)OP(=O)(O)O)C2)c(=O)[nH]1` (stereo unspecified): the CC50 in the data set with MT4 [2] worked out at 20.5 µM. Also, the IC50 in data set [1] was 0.3 µM; with MT4 [3], 7.2 µM; with MT4 [4], less than 1 µM.

Turning to `Nc1nc2c(ncn2[C@H]2C[C@H](O)[C@@H](COP(=O)(O)OP(=O)(O)OP(=O)(O)O)O2)c(=O)[nH]1` [DEOXYGUANOSINE TRIPHOSPHATE], the half-life in data set [5] was greater than 24 h; in data set [6], 0.3 h.

As for `Cc1cn([C@H]2C=C[C@@H](CO)O2)c(=O)[nH]c1=O` [STAVUDINE], the CC50 in the data set on MT4 [2] is 314 µM. Also, in the data set with MT4 [3], the IC50 was 0.24 µM.

`Cc1cn([C@H]2C[C@H](N=[N+]=[N-])[C@@H](CO)O2)c(=O)[nH]c1=O` [ZIDOVUDINE]: the CC50 in the data set with MT4 [2] came out at 140 µM. In addition, the IC50 with MT4 [3] came out at 0.004 µM.
